According to ChEMBL document CHEMBL2331484, “Synthesis and biological evaluation of scopoletin derivatives” (Bioorg Med Chem, 2013):
The source made the active and inactive calls. No cut-off for these calls is given here.

tested on: HUVEC; assay: Antiangiogenic activity against HUVEC assessed as inhibition of VEGF-induced cell migration at 25 umol/L after 20 hrs by Boyden chamber assay; type: functional, cell-based; conditions: Homo sapiens
Procedure, shortened: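 Boyden chamber, 8.0 µm membrane. HUVECs at 80% confluence serum-starved 12 h in basal medium and suspended at 1 × 10⁶ cells/mL. Pre-treated 30 min at room temperature with DMSO or compound (final 25 µmol/L). After 20 h cells fixed, stained, and counted in five random fields. Triplicate experiments.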

Row | Compound | inhibition
1 | COc1cc2ccc(=O)oc2cc1O [SCOPOLETIN] | inactive

tested on: HepG2; assay: Cytotoxicity against human HepG2 cells after 24 hrs by MTT assay; type: functional, cell-based; conditions: HepG2, 24 h

Row | Compound | IC50 [µM]
2 | COc1cc2ccc(=O)oc2cc1O [SCOPOLETIN] | > 100

tested on: HCT-116; assay: Cytotoxicity against human HCT116 cells after 24 hrs by MTT assay; type: functional, cell-based; conditions: HCT-116, 24 h

Row | Compound | IC50 [µM]
3 | COc1cc2ccc(=O)oc2cc1O [SCOPOLETIN] | > 100

tested on: HUVEC; assay: Antiproliferative activity against HUVEC assessed as growth inhibition rate at 10 uM after 24 hrs by MTT assay; type: functional; conditions: Homo sapiens, read-out: GI
Procedure, shortened: (§1)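 HUVECs (passages 3–5, primary cord isolates) seeded at 1 × 10⁴ cells/well. Medium replaced with M199 containing 1% FBS plus compound. Viability read by MTT after 24 h. Percent inhibition was calculated from A570 minus A630 of treated versus control wells, and IC50 determined. Triplicate experiments, means ± SEM.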

Row | Compound | inhibition of growth at 10 µM [%]
4 | COc1cc2ccc(=O)oc2cc1OCC(O)CN1CCN(C)CC1 (configuration not stated) | 0.1
5 | COc1cc2ccc(=O)oc2cc1OCCN1CCN(C)CC1 | 0
6 | COc1cc2ccc(=O)oc2cc1OCC(=O)c1ccc(Cl)c(Cl)c1 | 0
7 | COc1cc2ccc(=O)oc2cc1OCC(O)CN1CCOCC1 (configuration not stated) | 0.4
8 | COc1cc2ccc(=O)oc2cc1OCCCCBr | 11.2
9 | COc1cc2ccc(=O)oc2cc1O [SCOPOLETIN] | 0

tested on: MKN-45; assay: Cytotoxicity against human MKN45 cells after 24 hrs by MTT assay; type: functional, cell-based; conditions: MKN-45, 24 h

Row | Compound | IC50 [µM]
10 | COc1cc2ccc(=O)oc2cc1O [SCOPOLETIN] | > 100

tested on: MDA-MB-231; assay: Cytotoxicity against human MDA-MB-231 cells after 24 hrs by MTT assay; type: functional, cell-based; conditions: MDA-MB-231, 24 h

Row | Compound | IC50 [µM]
11 | COc1cc2ccc(=O)oc2cc1O [SCOPOLETIN] | > 100

tested on: K562; assay: Cytotoxicity against human K562 cells after 24 hrs by MTT assay; type: functional, cell-based; conditions: K562, 24 h

Row | Compound | IC50 [µM]
12 | COc1cc2ccc(=O)oc2cc1O [SCOPOLETIN] | > 100

tested on: HUVEC; assay: Antiangiogenic activity against HUVEC assessed as inhibition of VEGF-induced branching and network formation at 25 umol/L after 5 hrs by microscopy; type: functional, cell-based; conditions: Homo sapiens
Procedure, shortened: (§2)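 Matrigel-coated wells gelled 37 °C 30 min. DMSO or compound (final 25 µmol/L) added for 30 min before plating. After 5 h, enclosed complete tubes counted in five random fields by microscopy. Triplicate experiments, means ± SEM.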

Row | Compound | inhibition
13 | COc1cc2ccc(=O)oc2cc1O [SCOPOLETIN] | inactive

tested on: PANC-1; assay: Inhibition of MMP-2 protein expression in human PANC1 cells at 10 to 50 umol/L after 24 hrs by SDS-PAGE analysis; type: functional, cell-based; conditions: not given
Procedure, shortened: (§3)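 Gelatin zymography of culture medium from equal numbers of PANC-1 cells exposed to compound for 24 h. Samples run non-reduced and unboiled on 10% polyacrylamide with 1 mg/mL gelatin. Gel washed in 2.5% Triton X-100 buffer, digested 14 h at 37 °C in Tris–HCl/CaCl2/ZnCl2 buffer pH 7.6, then Coomassie-stained. Clear bands imaged.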

Row | Compound | inhibition
14 | COc1cc2ccc(=O)oc2cc1O [SCOPOLETIN] | Active

tested on: A-431; assay: Cytotoxicity against human A431 cells after 24 hrs by MTT assay; type: functional, cell-based; conditions: A-431, 24 h

Row | Compound | IC50 [µM]
15 | COc1cc2ccc(=O)oc2cc1O [SCOPOLETIN] | > 100

tested on: PBMC; assay: Cytotoxicity against human PBMC after 24 hrs by MTT assay; type: cell-based; conditions: not given

Row | Compound | IC50 [µM]
16 | COc1cc2ccc(=O)oc2cc1O [SCOPOLETIN] | > 100

tested on: PANC-1; assay: Cytotoxicity against human PANC1 cells after 24 hrs by MTT assay; type: functional, cell-based; conditions: PANC-1, 24 h

Row | Compound | IC50 [µM]
17 | COc1cc2ccc(=O)oc2cc1O [SCOPOLETIN] | > 100

tested on: HUVEC; assay: Antiangiogenic activity against HUVEC assessed as inhibition of VEGF-induced tube formation at 25 umol/L after 5 hrs by microscopy; type: functional, cell-based; conditions: Homo sapiens; procedure, shortened: as §2

Row | Compound | inhibition
18 | COc1cc2ccc(=O)oc2cc1O [SCOPOLETIN] | inactive

tested on: HuT78; assay: Cytotoxicity against human HUT78 cells after 24 hrs by MTT assay; type: functional, cell-based; conditions: HuT78, 24 h

Row | Compound | IC50 [µM]
19 | COc1cc2ccc(=O)oc2cc1O [SCOPOLETIN] | > 100

tested on: BXPC-3; assay: Cytotoxicity against human BxPC3 cells after 24 hrs by MTT assay; type: functional, cell-based; conditions: BXPC-3, 24 h

Row | Compound | IC50 [µM]
20 | COc1cc2ccc(=O)oc2cc1O [SCOPOLETIN] | > 100

tested on: PANC-1; assay: Inhibition of MMP-9 protein expression in human PANC1 cells at 10 to 50 umol/L after 24 hrs by SDS-PAGE analysis; type: functional, cell-based; conditions: not given; procedure, shortened: as §3

Row | Compound | inhibition
21 | COc1cc2ccc(=O)oc2cc1O [SCOPOLETIN] | Active

tested on: HL-60; assay: Cytotoxicity against human HL60 cells after 24 hrs by MTT assay; type: functional, cell-based; conditions: HL-60, 24 h

Row | Compound | IC50 [µM]
22 | COc1cc2ccc(=O)oc2cc1O [SCOPOLETIN] | > 100

tested on: HUVEC; assay: Antiangiogenic activity against HUVEC assessed as inhibition of VEGF-induced migration at 25 umol/L after 20 hrs by microscopy; conditions: Homo sapiens

Row | Compound | inhibition
23 | COc1cc2ccc(=O)oc2cc1O [SCOPOLETIN] | inactive

tested on: A549; assay: Cytotoxicity against human A549 cells after 24 hrs by MTT assay; type: functional, cell-based; conditions: A549, 24 h

Row | Compound | IC50 [µM]
24 | COc1cc2ccc(=O)oc2cc1O [SCOPOLETIN] | > 100

tested on: not listed separately; assay: Cytotoxicity against human SHG44 cells after 24 hrs by MTT assay; type: functional, cell-based; conditions: SHG-44, 24 h

Row | Compound | IC50 [µM]
25 | COc1cc2ccc(=O)oc2cc1O [SCOPOLETIN] | > 100

tested on: HUVEC; assay: Antiproliferative activity against HUVEC assessed as growth inhibition rate at 100 uM after 24 hrs by MTT assay; type: functional; conditions: Homo sapiens, read-out: GI; procedure, shortened: as §1

Row | Compound | inhibition of growth at 100 µM [%]
26 | COc1cc2ccc(=O)oc2cc1OCC(O)CN1CCN(C)CC1 (configuration not stated) | 3.4
27 | COc1cc2ccc(=O)oc2cc1OCCN1CCN(C)CC1 | 12
28 | COc1cc2ccc(=O)oc2cc1OCC(=O)c1ccc(Cl)c(Cl)c1 | 42.8
29 | COc1cc2ccc(=O)oc2cc1OCC(O)CN1CCOCC1 (configuration not stated) | 0.1
30 | COc1cc2ccc(=O)oc2cc1OCCCCBr | 16.9
31 | COc1cc2ccc(=O)oc2cc1O [SCOPOLETIN] | 2.1

tested on: MDA-MB-435; assay: Cytotoxicity against human MDA-MB-435 cells after 24 hrs by MTT assay; type: functional, cell-based; conditions: MDA-MB-435, 24 h

Row | Compound | IC50 [µM]
32 | COc1cc2ccc(=O)oc2cc1O [SCOPOLETIN] | > 100
